Assay results taken from ChEMBL document CHEMBL1150419, “Structure-activity relationships of a peptide inhibitor of the human FcRn:human IgG interaction” (Bioorg Med Chem, 2008).
Bridge positions count the residues as written; N and C are the ends. Square brackets hold non-standard residues; d marks the D form. Peptide text beside a SMILES is read from it. NMeA = CN[C@@H](C)C(=O)O; Dab = NCC[C@H](N)C(=O)O; βAla = NCCC(=O)O

Tests used:
[1] = biological target: T1, IgG receptor FcRn large subunit p51 (Homo sapiens, UniProt P55899); assay: Inhibition of human IgG binding to soluble human FcRn by ELISA
T1 sequence (P55899 whole entry, the tested form may be a part): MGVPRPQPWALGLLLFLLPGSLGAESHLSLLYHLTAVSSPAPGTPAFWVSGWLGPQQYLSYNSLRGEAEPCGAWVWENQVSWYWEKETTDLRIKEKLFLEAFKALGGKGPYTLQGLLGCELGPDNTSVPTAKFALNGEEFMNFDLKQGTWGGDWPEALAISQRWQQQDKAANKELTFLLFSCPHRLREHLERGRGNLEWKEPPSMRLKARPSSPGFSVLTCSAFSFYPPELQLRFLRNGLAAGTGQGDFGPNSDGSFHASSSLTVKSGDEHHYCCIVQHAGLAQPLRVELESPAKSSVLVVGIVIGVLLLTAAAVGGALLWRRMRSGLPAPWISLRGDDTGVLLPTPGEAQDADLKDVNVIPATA
How it was run: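 Biotinylated soluble human FcRn immobilized on neutravidin plates, incubated with hIgG (3 nM, constant) and peptide at varying concentrations for 2 h at 37 °C. After washing, bound hIgG detected with peroxidase-conjugated hIgG-specific Fab fragments.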

[2] = biological target: T1, IgG receptor FcRn large subunit p51; assay: Binding affinity to human FcRn at pH 6 by surface plasmon resonance assay
How it was run: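 Soluble human FcRn coupled to the dextran surface of a CM5 chip; peptide dilutions flowed over the chip. The equilibrium response at each dilution was plotted against concentration and fitted to a steady-state affinity model to give Kd.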

[3] = biological target: T1, IgG receptor FcRn large subunit p51; assay: Binding affinity to human FcRn at pH 7.4 by surface plasmon resonance assay
How it was run: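 Soluble human FcRn coupled to the dextran surface of a CM5 chip; peptide dilutions flowed over the chip. Equilibrium response at each dilution plotted against concentration, and Kd fitted with a steady-state affinity model.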

[4] = Stability in presence of subtilisin assessed as intact peptide after 1 hr; assay type: ADME; conditions: subtilisin (protease solution); read-out: Stability
How it was run: (§1)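 Peptide dissolved in PBS at 0.3 mg/mL and treated with a 470-fold molar excess of Subtilisin Carlsberg. The fraction of intact peptide remaining was recorded.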

[5] = Stability in presence of subtilisin assessed as intact peptide after 18 hrs; assay type: ADME; conditions: subtilisin (protease solution); read-out: Stability; how it was run: as §1

Row | IC50 [1] | Kd [2] | Kd [3] | remaining at 1 h [4] | remaining at 18 h [5] | Molecule
1 | 45 µM | 2 µM | 3 µM |  |  | CC(C)C[C@@H](C(=O)N[C@@H](Cc1ccc(O)cc1)C(=O)N1CCC[C@H]1C(=O)N[C@@H](CS)C(=O)O)N(C)C(=O)CN(C)C(=O)CNC(=O)[C@H](Cc1ccccc1)NC(=O)[C@H](Cc1ccsc1)NC(=O)CNC(=O)[C@@H](NC(=O)[C@@H](NC(=O)[C@H](Cc1ccccc1)NC(=O)[C@@H](N)CCCN=C(N)N)C(C)(C)S)[C@@H](C)O
2 |  | 0.064 µM | 0.26 µM |  |  | CC(C)C[C@@H](C(=O)N[C@@H](Cc1ccc(O)cc1)C(=O)N1CCC[C@H]1C(=O)N[C@@H](CS)C(=O)O)N(C)C(=O)CN(C)C(=O)CNC(=O)[C@H](Cc1ccccc1)NC(=O)[C@H](Cc1cccnc1)NC(=O)CNC(=O)[C@@H](NC(=O)[C@@H](NC(=O)[C@H](Cc1ccccc1)NC(=O)[C@@H](N)CCCNC(=N)N)C(C)(C)S)[C@@H](C)O
3 | 1.3 µM | 0.067 µM | 0.28 µM |  |  | CC(C)C[C@@H](C(=O)N[C@@H](Cc1ccc(O)cc1)C(=O)N1CCC[C@H]1C(=O)N[C@@H](CS)C(=O)O)N(C)C(=O)CN(C)C(=O)CNC(=O)[C@H](Cc1ccccc1)NC(=O)[C@H](Cc1ccncc1)NC(=O)CNC(=O)[C@@H](NC(=O)[C@@H](NC(=O)[C@H](Cc1ccccc1)NC(=O)[C@@H](N)CCCNC(=N)N)C(C)(C)S)[C@@H](C)O
4 |  | 0.074 µM | 0.073 µM |  |  | CC(C)C[C@@H](C(=O)N[C@@H](Cc1ccc(O)cc1)C(=O)N1CCC[C@H]1C(=O)N[C@@H](CS)C(=O)O)N(C)C(=O)CN(C)C(=O)CNC(=O)[C@H](Cc1ccccc1)NC(=O)[C@H](Cc1ccc(N=C(N)N)cc1)NC(=O)CNC(=O)[C@@H](NC(=O)[C@@H](NC(=O)[C@H](Cc1ccccc1)NC(=O)[C@@H](N)CCCN=C(N)N)C(C)(C)S)[C@@H](C)O
5 | 12 µM | 1.3 µM | 1.2 µM |  |  | CC(C)C[C@@H](C(=O)N[C@@H](Cc1ccc(O)cc1)C(=O)N1CCC[C@H]1C(=O)N[C@@H](CS)C(=O)O)N(C)C(=O)CN(C)C(=O)CNC(=O)[C@H](Cc1ccccc1)NC(=O)[C@H](CCCN)NC(=O)CNC(=O)[C@@H](NC(=O)[C@@H](NC(=O)[C@H](Cc1ccccc1)NC(=O)[C@@H](N)CCCNC(=N)N)C(C)(C)S)[C@@H](C)O
6 | 4.6 µM |  | 1.1 µM |  |  | CC(C)C[C@@H](C(=O)N[C@@H](Cc1ccc(O)cc1)C(=O)N1CCC[C@H]1C(=O)N[C@@H](CS)C(=O)O)N(C)C(=O)CN(C)C(=O)CNC(=O)[C@H](Cc1ccccc1)NC(=O)[C@H](Cc1ccc(N)cc1)NC(=O)CNC(=O)[C@@H](NC(=O)[C@@H](NC(=O)[C@H](Cc1ccccc1)NC(=O)[C@@H](N)CCCNC(=N)N)C(C)(C)S)[C@@H](C)O
7 | 8 µM |  |  | 100% | 95% | CC(C)C[C@@H](C(=O)N[C@@H](Cc1ccc(O)cc1)C(=O)N1CCC[C@H]1C(=O)N[C@@H](CS)C(=O)O)N(C)C(=O)CNC(=O)[C@@H](C)NC(=O)[C@H](Cc1ccccc1)NC(=O)[C@H](Cc1cnc[nH]1)NC(=O)CNC(=O)[C@@H](C)N(C)C(=O)[C@@H](NC(=O)[C@H](Cc1ccccc1)NC(=O)[C@@H](N)CCCNC(=N)N)C(C)(C)S
8 | 36 µM | 5.7 µM | 45 µM |  |  | CC(C)C[C@@H]1NC(=O)CNC(=O)CNC(=O)[C@H](Cc2ccccc2)NC(=O)[C@H](Cc2cnc[nH]2)NC(=O)CNC(=O)[C@H]([C@@H](C)O)NC(=O)[C@@H](NC(=O)[C@H](Cc2ccccc2)NC(=O)[C@H](CCCN=C(N)N)NC(=O)[C@@H](N)CCC(N)=O)CSSC[C@@H](C(=O)N[C@@H](CC(N)=O)C(=O)NCC(=O)N2CCC[C@H]2C(=O)O)NC(=O)[C@@H]2CCCN2C(=O)[C@H](Cc2ccc(O)cc2)NC1=O
9 | 5.5 µM | 0.5 µM | 0.5 µM |  |  | CC(C)C[C@@H](C(=O)N[C@@H](Cc1ccc(O)cc1)C(=O)N1CCC[C@H]1C(=O)N[C@@H](CS)C(=O)O)N(C)C(=O)CN(C)C(=O)CNC(=O)[C@H](Cc1ccccc1)NC(=O)[C@H](CCCNC(=N)N)NC(=O)CNC(=O)[C@@H](NC(=O)[C@@H](NC(=O)[C@H](Cc1ccccc1)NC(=O)[C@@H](N)CCCNC(=N)N)C(C)(C)S)[C@@H](C)O
10 | 40 µM | 1.3 µM | 1.1 µM |  |  | CC(C)C[C@@H](C(=O)N[C@@H](Cc1ccc(O)cc1)C(=O)N1CCC[C@H]1C(=O)N[C@@H](CS)C(=O)O)N(C)C(=O)CN(C)C(=O)CNC(=O)[C@H](Cc1ccccc1)NC(=O)[C@H](CCCCN)NC(=O)CNC(=O)[C@@H](NC(=O)[C@@H](NC(=O)[C@H](Cc1ccccc1)NC(=O)[C@@H](N)CCCN=C(N)N)C(C)(C)S)[C@@H](C)O
11 | 85 µM | 5.2 µM | 6.4 µM |  |  | CC(C)C[C@@H](C(=O)N[C@@H](Cc1ccc(O)cc1)C(=O)N1CCC[C@H]1C(=O)N[C@@H](CS)C(=O)O)N(C)C(=O)CN(C)C(=O)CNC(=O)[C@H](Cc1ccccc1)NC(=O)[C@H](CC1CCNCC1)NC(=O)CNC(=O)[C@@H](NC(=O)[C@@H](NC(=O)[C@H](Cc1ccccc1)NC(=O)[C@@H](N)CCCNC(=N)N)C(C)(C)S)[C@@H](C)O
12 | 33 µM | 5.2 µM | 35 µM |  |  | CC[C@H](C)[C@@H]1NC(=O)CNC(=O)CNC(=O)[C@H](Cc2ccccc2)NC(=O)[C@H](Cc2cnc[nH]2)NC(=O)CNC(=O)[C@H]([C@@H](C)O)NC(=O)[C@H](C(C)C)NC(=O)[C@@H](NC(=O)CNC(=O)CNC(=O)CN)CSSC[C@@H](C(=O)N[C@@H](CC(N)=O)C(=O)N[C@@H](Cc2ccc(O)cc2)C(=O)N[C@@H](CCC(N)=O)C(=O)O)NC(=O)[C@H](Cc2ccc(O)cc2)NC1=O (H-GGGCVTGHFGGIYCNYQ-OH; disulfide 4-14)
13 | 64 µM | 22 µM | 78 µM |  |  | CC[C@H](C)[C@H](NC(=O)[C@@H](NC(=O)[C@@H](N)CCCCN)[C@@H](C)CC)C(=O)N[C@H]1CSSC[C@@H](C(=O)N[C@@H](CCC(N)=O)C(=O)NCC(=O)N[C@@H](CCCCN)C(=O)O)NC(=O)[C@H](Cc2ccc(O)cc2)NC(=O)[C@H](CCSC)NC(=O)CNC(=O)CNC(=O)[C@H](Cc2ccccc2)NC(=O)[C@H](Cc2cnc[nH]2)NC(=O)CNC(=O)[C@@H]2CCCN2C(=O)[C@H](CO)NC1=O (H-KIICSPGHFGGMYCQGK-OH; disulfide 4-14)
14 | 49 µM | 8.8 µM | 76 µM |  |  | CC[C@H](C)[C@@H]1NC(=O)CNC(=O)[C@H](CC(=O)O)NC(=O)[C@H]([C@@H](C)CC)NC(=O)[C@H](Cc2cnc[nH]2)NC(=O)CNC(=O)[C@H](CCC(=O)O)NC(=O)[C@H]([C@@H](C)CC)NC(=O)[C@@H](NC(=O)[C@H](Cc2ccc(O)cc2)NC(=O)[C@H](CO)NC(=O)[C@@H]2CCCN2)CSSC[C@@H](C(=O)N[C@@H](Cc2ccccc2)C(=O)N[C@@H](CC(N)=O)C(=O)N[C@@H](C)C(=O)O)NC(=O)[C@H](Cc2ccc(O)cc2)NC1=O (H-PSYCIEGHIDGIYCFNA-OH; disulfide 4-14)
15 | 107 µM | 26 µM |  |  |  | C[C@H](NC(=O)CNC(=O)CNC(=O)[C@H](Cc1ccccc1)NC(=O)[C@H](Cc1cnc[nH]1)NC(=O)CNC(=O)[C@@H](NC(=O)[C@H](CS)NC(=O)[C@H](Cc1ccccc1)NC(=O)[C@H](CCCN=C(N)N)NC(=O)[C@@H](N)CCC(N)=O)[C@@H](C)O)C(=O)N[C@@H](Cc1ccc(O)cc1)C(=O)N1CCC[C@H]1C(=O)N[C@@H](CS)C(=O)N[C@@H](CC(N)=O)C(=O)NCC(=O)N1CCC[C@H]1C(=O)O (H-QRFCTGHFGGAYPCNGP-OH)
16 | > 125 µM | > 250 µM |  |  |  | CC(C)C[C@H](NC(=O)CNC(=O)CNC(=O)[C@H](Cc1ccccc1)NC(=O)[C@H](Cc1cnc[nH]1)NC(=O)CNC(=O)[C@@H](NC(=O)[C@H](CS)NC(=O)[C@H](Cc1ccccc1)NC(=O)[C@H](CCCNC(=N)N)NC(=O)[C@@H](N)CCC(N)=O)[C@@H](C)O)C(=O)N[C@@H](C)C(=O)N1CCC[C@H]1C(=O)N[C@@H](CS)C(=O)N[C@@H](CC(N)=O)C(=O)NCC(=O)N1CCC[C@H]1C(=O)O (H-QRFCTGHFGGLAPCNGP-OH)
17 | > 125 µM | > 250 µM |  |  |  | CC(C)C[C@H](NC(=O)CNC(=O)CNC(=O)[C@H](Cc1ccccc1)NC(=O)[C@H](Cc1cnc[nH]1)NC(=O)CCNC(=O)[C@@H](NC(=O)[C@H](CS)NC(=O)[C@H](Cc1ccccc1)NC(=O)[C@H](CCCNC(=N)N)NC(=O)[C@@H](N)CCC(N)=O)[C@@H](C)O)C(=O)N[C@@H](Cc1ccc(O)cc1)C(=O)N1CCC[C@H]1C(=O)N[C@@H](CS)C(=O)N[C@@H](CC(N)=O)C(=O)NCC(=O)N1CCC[C@H]1C(=O)O (H-QRFCT[βAla]HFGGLYPCNGP-OH)
18 | 169 µM | 18 µM |  |  |  | CC(C)C[C@H](NC(=O)CNC(=O)CNC(=O)[C@H](Cc1ccccc1)NC(=O)[C@H](Cc1cnc[nH]1)NC(=O)CNC(=O)[C@H](C)N(C)C(=O)[C@H](CS)NC(=O)[C@H](Cc1ccccc1)NC(=O)[C@H](CCCNC(=N)N)NC(=O)[C@@H](N)CCC(N)=O)C(=O)N[C@@H](Cc1ccc(O)cc1)C(=O)N1CCC[C@H]1C(=O)N[C@@H](CS)C(=O)N[C@@H](CC(N)=O)C(=O)NCC(=O)N1CCC[C@H]1C(=O)O (H-QRFC[NMeA]GHFGGLYPCNGP-OH)
19 | 81 µM | 4.8 µM |  |  |  | CC(C)C[C@H](NC(=O)CNC(=O)CNC(=O)[C@H](Cc1ccccc1)NC(=O)[C@H](Cc1cnc[nH]1)NC(=O)CNC(=O)[C@@H](NC(=O)[C@H](CCN)NC(=O)[C@H](Cc1ccccc1)NC(=O)[C@H](CCCN=C(N)N)NC(=O)[C@@H](N)CCC(N)=O)[C@@H](C)O)C(=O)N[C@@H](Cc1ccc(O)cc1)C(=O)N1CCC[C@H]1C(=O)N[C@@H](CCC(=O)O)C(=O)N[C@@H](CC(N)=O)C(=O)NCC(=O)N1CCC[C@H]1C(=O)O (H-QRF[Dab]TGHFGGLYPENGP-OH)
20 | > 125 µM | 230 µM |  |  |  | H-QRFSTGHFGGLYPSNGP-OH
21 | > 250 µM | > 250 µM |  |  |  | H-TGHFGGLYP-OH
